Tests used:
DC3F/AD [1] = experiment: Increase in adriamycin uptake in modulator-treated cells relative to untreated cells at a concentration of 10 uM; type: functional, Cricetulus griseus
Outline: (§1)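 DC-3F/AD or KB-A1 cells (5 × 10⁶/mL) were incubated at 37 °C for 5 h with 50 μM adriamycin plus modulator (2.5–10 μM range). ADR fluorescence of 10 000 cells was read by flow cytometry at 4 °C with 488 nm argon-laser excitation. The value is the increase in mean fluorescence of treated cells over untreated cells.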

DC3F/AD [2] = experiment: Increase in adriamycin uptake in modulator-treated cells relative to untreated cells at a concentration of 5 uM; type: functional, Cricetulus griseus; outline: as §1
DC3F/AD [3] = experiment: Percent of cell viability remaining after incubating the cells with the modulator alone a concentration of 5 uM; type: functional, Cricetulus griseus
Outline: (§2)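 Cells were grown with modulator alone for 4 days under the same conditions as the chemosensitivity assay, and read by MTT. Viability = (absorbance with modulator/absorbance of control cells) × 100. "tox" marks viability below 25%.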

DC3F/AD [4] = experiment: Percent of cell viability remaining after incubating with a 10 uM concentration; type: functional, Cricetulus griseus; outline: as §2
DC3F/AD [5] = experiment: In vitro activity in DC-3F/AD cell line(Ratio of IC50(actinomycin D alone) / IC50(actinomycin D + modulator) at a concentration of 5 uM
DC3F/AD [6] = experiment: In vitro activity in DC-3F/AD cell line Ratio of IC50(actinomycin D alone) / IC50(actinomycin D + modulator) at a concentration of 10 uM
KB [7] = experiment: Percent of cell viability remaining after incubating the cells with the modulator alone; type: functional, Homo sapiens; set-up: concentration or dose not given beside the values; outline: as §2
KB [8] = experiment: Increase in adriamycin uptake in modulator-treated cells relative to untreated KB-A1 cells at a concentration of 5 uM; type: functional, Homo sapiens; outline: as §1
KB [9] = experiment: In vitro activity in KB-A1 cell line activity expressed as fold reversion (Ratio of IC50(adriamycin alone) / IC50(adriamycin + modulator) at a concentration of 5 uM; type: functional, Homo sapiens
Outline: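 Human epidermoid KB-A1 cells (Pgp-overexpressing) were grown in RPMI 1640 with 10% FCS and 10 mM HEPES (pH 7.4). They were exposed for 4 days to adriamycin (nine graded concentrations, in triplicate) with or without 5 μM modulator. IC50 was read by the MTT assay. Fold reversion = IC50(ADR alone)/IC50(ADR + modulator).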

Row | Compound | Increase (DC3F/AD [1]) | Increase (DC3F/AD [2]) | Viability (DC3F/AD [3]) [%] | Viability (DC3F/AD [4]) [%] | Fold reversion (DC3F/AD [5]) | Fold reversion (DC3F/AD [6]) | Viability (KB [7]) [%] | Increase (KB [8]) | Fold reversion (KB [9])
1 | C=CCNc1nc(NCC=C)nc(N2CCC(N(C)CC(c3ccccc3)c3ccccc3)CC2)n1 | 27.9 | 20.6 | 88 | 85 | 354 | 1418 | – | – | –
2 | C=CCNc1nc(NCC=C)nc(N2CCN(CCCC(c3ccc(F)cc3)c3ccc(F)cc3)CC2)n1 | – | – | 50 | – | 171 | <25 | – | – | –
3 | C=CCNc1nc(N)nc(N2CCC(NCC3c4ccccc4CCc4ccccc43)CC2)n1 | 11 | 6.7 | 92 | – | 421 | – | 122 | 16.3 | 89
4 | C=CCNc1nc(NCC=C)nc(NCC(O)CN2CCC(NCC3c4ccccc4CCc4ccccc43)CC2)n1 (stereo unspecified) | 12.6 | 10.5 | 98 | – | 1 | – | – | 5.5 | <25
5 | C=CCNc1nc(NCC=C)nc(NCC2CCN(CC3c4ccccc4CCc4ccccc43)CC2)n1 | 21 | 19.3 | 57 | – | 353 | <25 | 53 | 9.8 | 12
6 | C=CCNc1nc(NCC=C)nc(N2CCN(CCC(c3ccccc3)c3ccccc3)CC2)n1 | 1.2 | 0 | 72 | 64 | 42 | 598 | – | – | –
7 | C=CCNc1nc(NCC=C)nc(N2CCC(NCC3c4ccccc4CS(=O)(=O)c4ccccc43)CC2)n1 (stereo unspecified) | – | – | 90 | 94 | 27 | 2536 | – | – | –
8 | C=CCNc1cc(N2CCC(NCC(c3ccccc3)c3ccccc3)CC2)nc(NCC=C)n1 | 16.3 | 15.1 | 67 | – | 472 | <25 | – | – | –
9 | C=CCNc1nc(NCC=C)nc(N2CCC(NC(c3ccc(F)cc3)c3ccc(F)cc3)CC2)n1 | 25.1 | 16 | 76 | 56 | 388 | 1212 | – | – | –
10 | C=CCNc1nc(NCC=C)nc(N2CCC(NCC(c3ccccc3)(c3ccccc3)c3ccccc3)CC2)n1 | – | – | 59 | – | 57 | <25 | – | – | –
11 | C=CCNc1nc(NCC=C)nc(N2CCC(NCCC(c3ccc(OC)c(OC)c3)c3ccc(OC)c(OC)c3)CC2)n1 | 2.9 | 1.6 | 115 | 114 | 12 | 12 | 100 | – | 6
12 | C/C=C/CNc1nc(NC/C=C/C)nc(N2CCC(NC(c3ccc(F)cc3)c3ccc(F)cc3)CC2)n1.Cl.Cl | – | – | 82 | 43 | 146 | 339 | – | – | –
13 | C=CCNc1cc(N2CCC(NC(c3ccc(F)cc3)c3ccc(F)cc3)CC2)nc(NCC=C)n1.Cl.Cl | – | – | 49 | – | 1174 | <25 | – | – | –
14 | C=CCNc1nc(NCCC)nc(N2CCC(NC(c3ccc(F)cc3)c3ccc(F)cc3)CC2)n1.Cl.Cl | 25.5 | 19.8 | – | 47 | – | 2220 | – | – | –
15 | C=CCNc1nc(NCC=C)nc(N2CCC(SCCC(c3ccccc3)c3ccccc3)CC2)n1 | 19.7 | 8 | 85 | 79 | 41 | 248 | – | – | –
16 | C=CCNc1nc(NCC=C)nc(N2CCC(NC(c3ccccc3)c3ccc(F)cc3)CC2)n1.Cl (stereo unspecified) | 19.4 | 10.5 | 72 | 54 | 732 | 1796 | – | – | –
17 | C=CCNc1nc(NCC=C)nc(N2CCC(OC(c3ccc(F)cc3)c3ccc(F)cc3)CC2)n1.Cl | 16.1 | 11.4 | 70 | 56 | 290 | 969 | – | – | –

Row | Compound | Increase (DC3F/AD [1]) | Increase (DC3F/AD [2]) | Viability (DC3F/AD [3]) [%] | Viability (DC3F/AD [4]) [%] | Fold reversion (DC3F/AD [5]) | Fold reversion (DC3F/AD [6]) | Viability (KB [7]) [%] | Increase (KB [8]) | Fold reversion (KB [9])
18 | C=CCNc1nc(NCCC)nc(N2CCC(NCCC(c3ccccc3)c3ccccc3)CC2)n1 | 27.2 | 17.9 | – | – | <25 | <25 | – | – | –
19 | C=CCNc1nc(NCC=C)nc(N2CCC(SC(c3ccccc3)c3ccccc3)CC2)n1 | 28.3 | – | 90 | 76 | 380 | 1202 | – | – | –
20 | C=CCNc1nc(NCC=C)nc(N2CCN(C(c3ccc(Cl)cc3)c3ccc(Cl)cc3)CC2)n1.CS(=O)(=O)O | – | – | 81 | 67 | 42 | 99 | – | – | –
21 | C=CCNc1nc(NCC=C)nc(NCC(O)CN2CCC(NC3c4ccccc4CCc4ccccc43)CC2)n1 (stereo unspecified) | 12.9 | 10.4 | 77 | – | 2 | – | – | 13 | <25
22 | C=CCNc1nc(NCC=C)nc(N2CCC(N(CC=C)C(c3ccc(F)cc3)c3ccc(F)cc3)CC2)n1 | 33.9 | 22.1 | – | 49 | – | 627 | – | – | –
23 | C=CCNc1nc(NCC=C)nc(NCCN2CCC(NCC3c4ccccc4CCc4ccccc43)CC2)n1 | 12.4 | 13.7 | 41 | – | 120 | <25 | – | 20.9 | <25
24 | C=CCNc1nc(NCC=C)nc(N2CCC(NCC3c4ccccc4CCc4cc(OC)ccc43)CC2)n1 (stereo unspecified) | – | 30.8 | 73 | – | 1913 | <25 | 83 | 72.6 | 264
25 | C=CCNc1nc(NCC=C)nc(N2CCN(NC(=O)C3c4ccccc4CCc4ccccc43)CC2)n1 | 24.8 | 9.5 | 86 | 67 | 138 | 2174 | – | – | –
26 | C=CCNc1nc(NCC=C)nc(N2CCC(NCC(c3ccccc3)c3ccccc3)CC2)n1 | 34.7 | 31.3 | 90 | 77 | 753 | 1540 | – | – | –
27 | C=CCNc1nc(NCC=C)nc(N2CCC(N(CC)C(c3ccc(F)cc3)c3ccc(F)cc3)CC2)n1 | 44.7 | 42.7 | 75 | 53 | 1008 | 1838 | – | – | –
28 | C=CCNc1nc(NCC=C)nc(NC2CCN(C(c3ccc(F)cc3)c3ccc(F)cc3)CC2)n1 | – | – | 38 | – | 1654 | <25 | 40 | – | 22
29 | C=CCNc1nc(NCC=C)nc(NCCN2CCC(NC3c4ccccc4CCc4ccccc43)CC2)n1 | 18.3 | 10.4 | 38 | – | 64 | <25 | – | 14.5 | <25
30 | C=CCNc1nc(NCC=C)nc(NN2CCN(C(c3ccc(F)cc3)c3ccc(F)cc3)CC2)n1 | 20.7 | 18.3 | 82 | 78 | 1932 | 5344 | – | – | –
31 | C=CCNc1nc(NCC=C)nc(N2CCC(NCC(c3cc(OC)cc(OC)c3)c3ccccc3C)CC2)n1 (stereo unspecified) | 26.5 | 24.7 | 80 | – | 1224 | <25 | 91 | 41.4 | 111
32 | C=CCNc1nc(NCC=C)nc(N2CCC(NCC(c3c(C)cccc3C)c3c(C)cccc3C)CC2)n1 | 35.5 | 28.9 | 100 | 84 | 93 | 374 | – | – | –
33 | C=CCNc1nc(NCC=C)nc(N2CCC(NCC34CCC(c5ccccc53)c3ccccc34)CC2)n1 | 30.7 | 20.2 | 90 | 87 | 96 | 422 | – | 22.2 | <25
34 | C=CCNc1nc(NCC=C)nc(N2CCC(NCCC(c3ccccc3)c3ccccc3)CC2)n1 | 29.8 | 21.5 | 50 | – | 220 | <25 | – | – | –

— ChEMBL document CHEMBL1126298, “New triazine derivatives as potent modulators of multidrug resistance” (1992)
